In ChEMBL document CHEMBL4411337, “2-Aminothiazole Derivatives as Selective Allosteric Modulators of the Protein Kinase CK2. 1. Identification of an Allosteric Binding Site” (J Med Chem, 2019) one finds Activity data, which are given here for one molecule.

The target of assay [1] is Aurora kinase A (Homo sapiens) (UniProt O14965). The assay can be described thus: Inhibition of aurora A (unknown origin) assessed as residual activity at 50 uM relative to control.
Assay [2] has as its target Cyclin-dependent kinase 7/ cyclin H (Homo sapiens) (UniProt P51946+P50613). The assay can be described thus: Inhibition of CDK7/cyclin H (unknown origin) assessed as residual activity at 50 uM relative to control. In kind it is protein-complex assay. In short, it runs like this:
(§1)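 Selectivity profiling against a panel of 44 human kinases. For each kinase, ATP was set to that kinase's Km. Values are residual activity in duplicate assays.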

For assay [3], the target named is CDK2/Cyclin A2 (Homo sapiens) (UniProt P24941+P20248). The assay can be described thus: Inhibition of CDK2/cyclin A (unknown origin) assessed as residual activity at 50 uM relative to control. In kind it is protein-complex assay. In short, it runs like this:
as §1

Assay [4] has as its target Serine/threonine-protein kinase PAK 2 (Homo sapiens) (UniProt Q13177). In words: Inhibition of PAK2 (unknown origin) assessed as residual activity at 50 uM relative to control. In short, it runs like this:
as §1

Assay [5] addresses Hepatocyte growth factor receptor (Homo sapiens) (UniProt P08581). In words: Inhibition of MET (unknown origin) assessed as residual activity at 50 uM relative to control. In short, it runs like this: as §1
The target in assay [6] is Mast/stem cell growth factor receptor Kit (Homo sapiens) (UniProt P10721). In words: Inhibition of cKIT (unknown origin) assessed as residual activity at 50 uM relative to control. In short, it runs like this: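 Profiling panel of 44 human kinases. ATP set to each kinase's Km. Run in duplicate; duplicates within 15–17% of each other.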
Assay [7] deals with Ephrin type-A receptor 4 (Homo sapiens) (UniProt P54764). The assay can be described thus: Inhibition of EPHA4 (unknown origin) assessed as residual activity at 50 uM relative to control. In short, it runs like this:
as §1

The target in assay [8] is Serine/threonine-protein kinase pim-1 (Homo sapiens) (UniProt P11309). The assay can be described thus: Inhibition of PIM1 (unknown origin) assessed as residual activity at 50 uM relative to control. In short, it runs like this:
as §1

The target in assay [9] is Epidermal growth factor receptor (Homo sapiens) (UniProt P00533). The assay can be described thus: Inhibition of EGFR (unknown origin) assessed as residual activity at 50 uM relative to control. In short, it runs like this:
as §1

The target in assay [10] is Tyrosine-protein kinase ABL1 (Homo sapiens) (UniProt P00519). The assay can be described thus: Inhibition of ABL (unknown origin) assessed as residual activity at 50 uM relative to control. In short, it runs like this:
as §1

Assay [11] addresses Muscle, skeletal receptor tyrosine-protein kinase (Homo sapiens) (UniProt O15146). The assay can be described thus: Inhibition of MUSK (unknown origin) assessed as residual activity at 50 uM relative to control. In short, it runs like this:
as §1

For assay [12], the target named is Casein kinase II subunit alpha (Homo sapiens, UniProt P68400). The assay can be described thus: Inhibition of CK2alpha (unknown origin) assessed as residual activity at 50 uM relative to control. In short, it runs like this: as §1
The target in assay [13] is Inhibitor of nuclear factor kappa-B kinase subunit alpha (Homo sapiens) (UniProt O15111). In words: Inhibition of IKKalpha (unknown origin) assessed as residual activity at 50 uM relative to control. In short, it runs like this:
as §1

Assay [14] deals with Fibroblast growth factor receptor 1 (Homo sapiens) (UniProt P11362). The assay can be described thus: Inhibition of FGFR1 (unknown origin) assessed as residual activity at 50 uM relative to control. In short, it runs like this:
as §1

Chain of Serine/threonine-protein kinase pim-1 (Homo sapiens) (P11309 whole entry, looked up): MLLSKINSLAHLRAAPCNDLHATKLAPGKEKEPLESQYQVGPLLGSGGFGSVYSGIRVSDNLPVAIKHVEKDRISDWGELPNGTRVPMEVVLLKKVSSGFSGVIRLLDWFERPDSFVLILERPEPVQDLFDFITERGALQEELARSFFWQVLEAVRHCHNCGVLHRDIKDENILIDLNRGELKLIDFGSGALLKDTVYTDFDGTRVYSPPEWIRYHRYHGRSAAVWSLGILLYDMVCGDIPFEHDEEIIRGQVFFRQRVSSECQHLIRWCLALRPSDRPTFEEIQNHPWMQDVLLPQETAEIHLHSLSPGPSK
Chain of Mast/stem cell growth factor receptor Kit (Homo sapiens) (P10721 whole entry): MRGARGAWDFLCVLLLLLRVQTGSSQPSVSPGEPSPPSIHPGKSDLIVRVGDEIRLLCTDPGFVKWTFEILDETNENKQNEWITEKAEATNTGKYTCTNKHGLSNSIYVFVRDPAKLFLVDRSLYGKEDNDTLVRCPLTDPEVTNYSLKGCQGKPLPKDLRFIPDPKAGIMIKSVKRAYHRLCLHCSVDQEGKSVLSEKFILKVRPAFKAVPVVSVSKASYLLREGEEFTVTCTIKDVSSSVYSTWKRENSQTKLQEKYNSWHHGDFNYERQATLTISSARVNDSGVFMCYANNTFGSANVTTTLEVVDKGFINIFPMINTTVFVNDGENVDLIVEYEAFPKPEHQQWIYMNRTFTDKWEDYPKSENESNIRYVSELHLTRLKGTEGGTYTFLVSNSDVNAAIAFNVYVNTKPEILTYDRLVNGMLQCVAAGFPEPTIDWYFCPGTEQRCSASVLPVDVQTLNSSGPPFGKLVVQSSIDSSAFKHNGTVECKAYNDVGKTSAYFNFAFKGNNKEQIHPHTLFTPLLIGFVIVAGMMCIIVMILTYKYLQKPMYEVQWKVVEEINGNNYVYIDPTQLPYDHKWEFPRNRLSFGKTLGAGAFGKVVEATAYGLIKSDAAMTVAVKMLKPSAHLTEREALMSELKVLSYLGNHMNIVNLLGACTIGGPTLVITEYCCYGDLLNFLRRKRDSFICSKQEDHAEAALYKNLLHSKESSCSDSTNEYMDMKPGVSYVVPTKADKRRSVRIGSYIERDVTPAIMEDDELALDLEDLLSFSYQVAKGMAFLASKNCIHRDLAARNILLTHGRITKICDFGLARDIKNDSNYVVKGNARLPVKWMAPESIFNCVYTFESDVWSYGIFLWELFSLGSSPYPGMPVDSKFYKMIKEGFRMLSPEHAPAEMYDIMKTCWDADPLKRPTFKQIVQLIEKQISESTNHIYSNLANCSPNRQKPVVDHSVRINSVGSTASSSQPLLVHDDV
Chain of Hepatocyte growth factor receptor (Homo sapiens) (P08581 whole entry): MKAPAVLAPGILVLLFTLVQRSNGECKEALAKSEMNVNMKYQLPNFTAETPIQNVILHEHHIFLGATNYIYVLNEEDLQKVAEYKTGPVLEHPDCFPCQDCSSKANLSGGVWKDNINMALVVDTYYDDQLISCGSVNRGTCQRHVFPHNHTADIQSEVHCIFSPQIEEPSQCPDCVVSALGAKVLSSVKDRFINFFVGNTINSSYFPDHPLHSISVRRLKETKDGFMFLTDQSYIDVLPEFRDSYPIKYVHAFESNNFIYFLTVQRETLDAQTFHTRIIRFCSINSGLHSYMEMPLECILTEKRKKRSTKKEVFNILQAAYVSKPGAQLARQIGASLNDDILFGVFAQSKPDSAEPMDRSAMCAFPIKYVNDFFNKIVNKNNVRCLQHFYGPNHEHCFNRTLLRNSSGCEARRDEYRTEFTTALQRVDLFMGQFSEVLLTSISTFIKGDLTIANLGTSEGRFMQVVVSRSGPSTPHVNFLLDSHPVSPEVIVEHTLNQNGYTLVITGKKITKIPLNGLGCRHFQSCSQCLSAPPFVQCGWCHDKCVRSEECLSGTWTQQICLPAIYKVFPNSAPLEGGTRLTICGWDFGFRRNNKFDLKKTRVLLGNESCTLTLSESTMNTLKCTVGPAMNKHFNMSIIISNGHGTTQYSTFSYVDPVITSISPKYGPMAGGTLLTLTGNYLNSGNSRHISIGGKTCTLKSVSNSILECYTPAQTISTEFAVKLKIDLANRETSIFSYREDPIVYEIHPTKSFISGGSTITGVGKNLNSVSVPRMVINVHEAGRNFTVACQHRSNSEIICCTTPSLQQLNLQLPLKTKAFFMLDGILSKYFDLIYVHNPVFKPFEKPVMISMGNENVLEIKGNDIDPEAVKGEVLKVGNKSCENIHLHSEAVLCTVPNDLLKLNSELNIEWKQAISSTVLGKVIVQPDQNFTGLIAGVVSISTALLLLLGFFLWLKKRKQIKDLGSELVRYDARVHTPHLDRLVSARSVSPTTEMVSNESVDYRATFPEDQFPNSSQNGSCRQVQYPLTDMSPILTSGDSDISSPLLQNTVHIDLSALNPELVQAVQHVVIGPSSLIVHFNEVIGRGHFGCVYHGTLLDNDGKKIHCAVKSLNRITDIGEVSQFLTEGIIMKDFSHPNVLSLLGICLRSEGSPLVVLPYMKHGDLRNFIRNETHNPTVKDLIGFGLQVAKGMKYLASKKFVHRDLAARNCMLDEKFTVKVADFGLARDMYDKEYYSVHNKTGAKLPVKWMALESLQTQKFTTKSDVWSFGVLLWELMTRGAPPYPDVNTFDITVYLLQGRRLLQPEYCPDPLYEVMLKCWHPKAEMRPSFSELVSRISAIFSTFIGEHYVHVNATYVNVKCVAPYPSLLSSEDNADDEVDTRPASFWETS
Chain of Serine/threonine-protein kinase PAK 2 (Homo sapiens) (Q13177 whole entry): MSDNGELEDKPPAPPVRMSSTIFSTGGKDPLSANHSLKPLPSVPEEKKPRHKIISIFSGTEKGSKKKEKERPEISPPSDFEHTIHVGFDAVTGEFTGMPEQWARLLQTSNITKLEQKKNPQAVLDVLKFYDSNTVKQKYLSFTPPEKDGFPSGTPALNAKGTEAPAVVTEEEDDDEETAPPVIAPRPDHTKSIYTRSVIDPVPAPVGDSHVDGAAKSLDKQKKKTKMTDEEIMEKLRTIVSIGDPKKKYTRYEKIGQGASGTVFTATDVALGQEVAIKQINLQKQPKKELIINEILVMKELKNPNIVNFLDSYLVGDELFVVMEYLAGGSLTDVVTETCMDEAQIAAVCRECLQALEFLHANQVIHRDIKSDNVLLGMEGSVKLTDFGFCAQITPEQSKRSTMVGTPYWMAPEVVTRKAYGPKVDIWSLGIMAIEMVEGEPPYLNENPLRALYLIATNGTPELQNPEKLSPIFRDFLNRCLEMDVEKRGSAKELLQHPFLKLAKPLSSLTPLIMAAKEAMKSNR
Chain of Inhibitor of nuclear factor kappa-B kinase subunit alpha (Homo sapiens) (O15111 whole entry): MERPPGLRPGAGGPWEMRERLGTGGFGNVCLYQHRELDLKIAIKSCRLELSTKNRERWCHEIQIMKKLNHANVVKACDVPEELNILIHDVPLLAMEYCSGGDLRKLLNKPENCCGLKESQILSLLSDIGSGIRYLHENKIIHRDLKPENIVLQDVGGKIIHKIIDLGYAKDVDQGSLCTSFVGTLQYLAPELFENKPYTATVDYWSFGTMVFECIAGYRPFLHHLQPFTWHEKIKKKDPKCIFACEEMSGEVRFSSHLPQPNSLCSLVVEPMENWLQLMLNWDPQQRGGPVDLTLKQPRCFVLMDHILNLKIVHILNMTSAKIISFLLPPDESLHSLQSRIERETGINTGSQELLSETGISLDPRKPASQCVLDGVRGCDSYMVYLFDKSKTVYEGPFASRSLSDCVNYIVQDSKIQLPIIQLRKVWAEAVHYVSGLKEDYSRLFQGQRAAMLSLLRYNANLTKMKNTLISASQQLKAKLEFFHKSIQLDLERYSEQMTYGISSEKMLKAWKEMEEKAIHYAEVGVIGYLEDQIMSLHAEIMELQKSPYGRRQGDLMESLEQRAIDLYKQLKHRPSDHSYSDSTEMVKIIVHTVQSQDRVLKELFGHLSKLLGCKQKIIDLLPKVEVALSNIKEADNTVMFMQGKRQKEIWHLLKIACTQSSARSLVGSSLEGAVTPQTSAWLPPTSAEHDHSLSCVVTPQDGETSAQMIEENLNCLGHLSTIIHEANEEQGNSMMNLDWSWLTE
Chain of Ephrin type-A receptor 4 (Homo sapiens) (P54764 whole entry): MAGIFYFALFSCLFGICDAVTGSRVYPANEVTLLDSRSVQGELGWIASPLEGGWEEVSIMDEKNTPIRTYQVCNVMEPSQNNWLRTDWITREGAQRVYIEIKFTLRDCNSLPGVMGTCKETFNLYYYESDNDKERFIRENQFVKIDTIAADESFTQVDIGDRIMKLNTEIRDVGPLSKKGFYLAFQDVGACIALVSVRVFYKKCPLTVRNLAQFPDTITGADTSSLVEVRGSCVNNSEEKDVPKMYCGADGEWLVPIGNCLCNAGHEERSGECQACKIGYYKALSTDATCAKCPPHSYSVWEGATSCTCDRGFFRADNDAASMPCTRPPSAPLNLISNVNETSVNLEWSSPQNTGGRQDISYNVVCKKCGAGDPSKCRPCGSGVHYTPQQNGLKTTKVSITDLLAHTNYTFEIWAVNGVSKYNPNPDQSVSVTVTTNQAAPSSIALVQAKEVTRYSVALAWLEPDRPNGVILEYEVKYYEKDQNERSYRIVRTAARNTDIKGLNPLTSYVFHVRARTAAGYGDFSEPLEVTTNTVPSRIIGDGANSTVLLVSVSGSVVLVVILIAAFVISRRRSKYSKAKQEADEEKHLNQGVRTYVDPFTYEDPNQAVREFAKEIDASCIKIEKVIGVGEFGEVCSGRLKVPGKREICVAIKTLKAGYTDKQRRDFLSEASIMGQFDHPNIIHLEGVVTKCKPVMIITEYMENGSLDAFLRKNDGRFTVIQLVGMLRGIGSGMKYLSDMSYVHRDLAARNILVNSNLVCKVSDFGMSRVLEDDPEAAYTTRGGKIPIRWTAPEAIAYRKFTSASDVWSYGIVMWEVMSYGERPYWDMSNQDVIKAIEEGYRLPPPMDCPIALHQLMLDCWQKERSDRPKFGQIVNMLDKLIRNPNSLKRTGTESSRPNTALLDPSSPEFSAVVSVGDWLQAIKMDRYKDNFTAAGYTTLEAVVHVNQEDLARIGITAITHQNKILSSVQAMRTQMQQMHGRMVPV

Turning to `O=C(O)c1ccc(Nc2nc(-c3cccc([N+](=O)[O-])c3)cs2)cc1`, the Activity in [1] was 79%; in [2] it was 104%; in [3], 86%; in assay [4], 102%; in [5], 102%; in assay [6] it was 87%. In addition, the Activity in [7] was determined as 45%; in [8] it was 46%; in assay [9] it was 26%; in assay [10], 104%; in [11], 62%; in [12] it was 0%. Also, the Activity was determined as 103% in [13] and 97% in assay [14].
